ALR inh = human ALR oxidase inhibition via reduced H2O2 | P55789 | purified ALR, DTT oxidation, H2O2 HRP-luminol luminescence | 290,000 compounds, 3.8% hits | AID 485317 | inhibition, % (test concentration not listed);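 active = mean replicate inhibition above about 79%, with every replicate also reaching it, limit read from the data; inconclusive = only one of the two criteria met; inactive = mean below limit and not every replicate reaching it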
Target sequence (P55789 whole entry, looked up): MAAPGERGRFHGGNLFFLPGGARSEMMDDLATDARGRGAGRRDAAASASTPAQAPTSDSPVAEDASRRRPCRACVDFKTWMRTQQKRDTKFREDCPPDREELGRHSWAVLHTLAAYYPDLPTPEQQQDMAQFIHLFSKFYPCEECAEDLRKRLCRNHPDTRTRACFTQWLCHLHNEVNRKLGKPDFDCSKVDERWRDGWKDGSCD
ZTA DNA inh = counter-screen for EBNA-1 inhibitors: inhibitors of Epstein-Barr virus ZTA; P03206; ZTA-DNA binding, fluorescence polarization; inhibition, % at 11 µM; 320,000 compounds, 0.15% hits; AID 2234; in the data active = inhibition above about 33%
Target sequence (P03206 whole entry, looked up): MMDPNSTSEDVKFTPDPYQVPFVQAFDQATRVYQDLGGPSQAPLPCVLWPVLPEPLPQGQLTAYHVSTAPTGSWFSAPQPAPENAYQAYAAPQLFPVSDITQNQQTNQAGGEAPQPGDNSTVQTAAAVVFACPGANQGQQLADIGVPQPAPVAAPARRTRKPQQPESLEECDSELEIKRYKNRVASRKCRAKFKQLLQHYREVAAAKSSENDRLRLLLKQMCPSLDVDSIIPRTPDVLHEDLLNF
HCV NS3 hel inh = HCV NS3 helicase inhibition | NS3 helicase DNA unwinding, Cy5 molecular beacon fluorescence | inhibition, % at 10.9 µM | 290,000 compounds, 0.56% hits;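 active = inhibition above the mean of all tested compounds plus 3 SD, set per campaign, cut at about 35% in these data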;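 also: 0% = DMSO wells and 100% = thioflavine S control wells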
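assay system = NS3 helicase fragment of HCV | buffer or medium = MOPS pH 6.5, MgCl2, DTT, Tween20, BSA | timing = 60 min unwinding reaction at 25 °C after ATP addition | signal = Cy5 beacon fluorescence read at start and 1 h | read-out basis = % inhibition of unwinding | control set = low DMSO, high thioflavine S at 110 µM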
core dimer inh = HCV core protein dimerization inhibition; TR-FRET GST/Flag-core106 dimerization, 1536-well; inhibition, % at 5 µM; 300,000 compounds, 0.33% hits; AID 1899;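 active = inhibition above the mean of all tested compounds plus 3 SD, set per screening campaign, cut at about 45% in these data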
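Material: Tagged HCV core106 pair (GST and Flag) | Amount: GST-core106 13.5 nM, Flag-core106 17 nM | Medium: KF-containing HEPES buffer, pH 7.45, DTT, CHAPS, BSA | Reagent: Eu donor and XL665 acceptor anti-tag antibodies | Schedule: 4 h at 22.5 °C | Technique: Time-resolved FRET, ex 340 nm, em 617 and 671 nm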
PfM18AAP inh-1 = PfM18AAP enzyme inhibition | recombinant PfM18AAP, H-Glu-NHMec fluorogenic cleavage | inhibition, % at 7.35 µM | 290,000 compounds, 1.2% hits;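 active = inhibition above the campaign mean inhibition over all tested compounds plus 3 SD, cut at about 28% in these data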;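 also: 0% = plate median of test compound wells and 100% = 2 mM ZnCl2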
EBNA-1 inh = blocks EBNA-1 binding to DNA; inhibition, % at 14.8 µM; EBNA-1 DNA binding, fluorescence polarization; 300,000 compounds, 0.34% hits; in the data active = inhibition above about 28%
PfM18AAP inh-2 = confirmation of Plasmodium falciparum M18 aspartyl aminopeptidase inhibitors. shares compounds with PfM18AAP inh-1. 2,400 compounds, 28% hits. AID 2170. recombinant PfM18AAP, H-Glu-NHMec fluorogenic cleavage. inhibition, % at 7.35 µM;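 active = mean inhibition over replicate wells above the hit cutoff set for the earlier primary screen, cut at about 29% in these data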;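 also: 0% = median of test compound wells and 100% = 2 mM ZnCl2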
CTSL1 counter = counter-screen for PFM18AAP inhibitors: confirmation of human cathepsin L inhibitors. AID 2178. shares compounds with PfM18AAP inh-1. inhibition, % at 5.96 µM. purified cathepsin L1, Z-Leu-Arg-MCA fluorescence. 2,400 tested, under 10 active;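 active = average inhibition across replicates above the hit cutoff set in the earlier primary screen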;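 also: 0% = median of test compound wells and 100% = Z-Phe-Ala-diazomethylketone 1 µM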
* marks the source's active call; other numbers are inactive results. The list is not random: actives were taken first. Their share in the collection is about 5.2%.

COc1cc(C)ccc1OCc1cc(C(=O)NCCN2CCOCC2)no1 was read as ALR inh -3, ZTA DNA inh 9, HCV NS3 hel inh -3, core dimer inh 2, PfM18AAP inh-1 -1 and EBNA-1 inh 0.
Screening CSc1cccc(N/C(=N/S(=O)(=O)c2ccccc2)NN)c1 returned ALR inh 12, HCV NS3 hel inh -2, PfM18AAP inh-1 38*, PfM18AAP inh-2 0 and CTSL1 counter 1.
For O=C1C2=C(CCCC2)C(=O)N1CNc1ccccc1 the results were ALR inh -9, ZTA DNA inh 12, HCV NS3 hel inh -8, core dimer inh -2, PfM18AAP inh-1 0 and EBNA-1 inh -13.
For Cn1c(=O)[nH]c(=O)c2c1[nH]c(=S)n2Cc1ccc(Cl)cc1 the results were ALR inh 99*, ZTA DNA inh -13, HCV NS3 hel inh 6, core dimer inh -2, PfM18AAP inh-1 48*, EBNA-1 inh -9, PfM18AAP inh-2 16 and CTSL1 counter 3.
Screening Cc1ccc(NC(=S)NNc2ccc([N+](=O)[O-])cc2S(=O)(=O)Nc2ccccc2C(=O)O)cc1C returned ZTA DNA inh 15, HCV NS3 hel inh 20, core dimer inh 11, PfM18AAP inh-1 59*, EBNA-1 inh -7, PfM18AAP inh-2 -7 and CTSL1 counter -5.
For CSc1ccc(/C=C/C(=O)OCC(=O)c2ccc[nH]2)cc1 the results were ALR inh -1 and ZTA DNA inh -3.
CC1CCN(C(=O)CSc2nc3[nH]ncc3c(=O)[nH]2)CC1 was read as ALR inh -1, ZTA DNA inh 7, HCV NS3 hel inh 5, core dimer inh -2, PfM18AAP inh-1 33*, EBNA-1 inh 3, PfM18AAP inh-2 -26 and CTSL1 counter -7.
For Cc1c2cc(O)c(=O)cc-2oc2cc(O)c(O)cc12 the results were ALR inh 93*, ZTA DNA inh 11, HCV NS3 hel inh 17, core dimer inh -14, PfM18AAP inh-1 29*, EBNA-1 inh 3, PfM18AAP inh-2 42* and CTSL1 counter -1.
O=C(COc1cccc(C(F)(F)F)c1)N1CCN(c2ccc(O)cc2)CC1 was read as ZTA DNA inh -5, HCV NS3 hel inh 11, core dimer inh -3, PfM18AAP inh-1 33*, EBNA-1 inh -9, PfM18AAP inh-2 -24 and CTSL1 counter 4.
`O=C(COc1ccccc1Cl)Nc1cccc(S(=O)(=O)NC2=NCCCCC2)c1` gave ALR inh -1, ZTA DNA inh -8, core dimer inh 1 and EBNA-1 inh -2.
For Cc1sc(NC(=O)C2CCCO2)c(C(N)=O)c1C (centres undefined) the results were ZTA DNA inh -2, HCV NS3 hel inh -7, core dimer inh 4, PfM18AAP inh-1 37*, EBNA-1 inh -11, PfM18AAP inh-2 -22 and CTSL1 counter 0.
`Cc1noc(C)c1NC(=O)N(C)C[C@H]1Oc2ccc(NS(=O)(=O)c3cccs3)cc2C(=O)N([C@H](C)CO)C[C@@H]1C` gave ALR inh -4.
COc1cc(C(c2c(C)[nH][nH]c2=O)c2c(C)[nH][nH]c2=O)cc(Br)c1OC was read as ALR inh 38, ZTA DNA inh 4, HCV NS3 hel inh -2, core dimer inh -10, PfM18AAP inh-1 38*, EBNA-1 inh -2, PfM18AAP inh-2 16 and CTSL1 counter -3.
Screening Oc1cc2c(cc1CN1CCc3ccccc3C1)OCO2 returned ALR inh 26, ZTA DNA inh 6, HCV NS3 hel inh 3, core dimer inh 6, PfM18AAP inh-1 37*, EBNA-1 inh 1, PfM18AAP inh-2 12 and CTSL1 counter -6.

Screening data as filed in PubChem.
